Assay outcomes (PubChem)
The list is not random: actives were taken first. Their share in the collection is about 2.8%.
NPY2 pot ag: potentiators or agonists of human neuropeptide Y receptor Y2. activation, % at 3.6 µM. cells expressing NPY-Y2, potentiator/agonist read-out. hit rate 0.45% among 220,000; in the data active = activation above about 27%;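 also: cells stimulated with NPY near EC25 plus isoproterenol at EC100; 0% = vehicle plus submaximal agonist and 100% = vehicle plus saturating agonist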
NPY-Y1 antag: blocks the human neuropeptide Y Y1 receptor; P25929; HEK293-CNG Y1 cells, membrane potential fluorescence; NPY at EC95, then isoproterenol; inhibition, % at 3.6 µM; hit rate 1% among 200,000;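 active = inhibition above the campaign mean inhibition of all tested compounds plus 3 SD, cut at about 20% in these data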;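 also: 0% = DMSO wells given NPY plus isoproterenol and 100% = isoproterenol alone without NPY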
Target sequence (P25929 whole entry, looked up): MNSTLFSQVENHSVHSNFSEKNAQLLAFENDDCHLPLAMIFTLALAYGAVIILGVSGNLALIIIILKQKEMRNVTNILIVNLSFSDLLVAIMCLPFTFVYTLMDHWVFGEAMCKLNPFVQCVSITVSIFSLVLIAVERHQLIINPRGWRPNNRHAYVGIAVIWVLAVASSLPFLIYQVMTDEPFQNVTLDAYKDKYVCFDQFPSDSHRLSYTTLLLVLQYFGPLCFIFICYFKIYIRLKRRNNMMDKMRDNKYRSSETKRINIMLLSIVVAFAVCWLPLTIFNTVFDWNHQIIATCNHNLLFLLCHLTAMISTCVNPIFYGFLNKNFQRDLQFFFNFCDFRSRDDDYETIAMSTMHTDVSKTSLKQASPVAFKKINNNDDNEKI
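Assay system: HEK293 Y1/CNG channel cell line; Doses: single compound dose of 3.6 µM, 0.4% DMSO; Timing: dye 3 h, compound 60 min room temperature, stimulation 45 min; Technique: Membrane-potential fluorescent dye readout; Measure: % inhibition of NPY effect.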
EP2 mod: modulates human prostaglandin E2 receptor EP2 signaling; hit rate 0.83% among 260,000; P43116; EP2-expressing cells, cAMP HTRF FRET, PGE2 co-stimulation; induction, % at 25 µM;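 active = compounds whose cAMP rise, as percent of the full-agonist control response, exceeds 60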;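 also: rat C6 glioma line stably carrying human EP2 under a CMV promoter; the protocol text gives 20 µM as final concentration; 100% = response of wells given 1 µM PGE2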
PGE2 EP2 inh: EP2 receptor (human) inhibition; P43116; C6 glioma cells expressing human EP2, cAMP TR-FRET; cells stimulated with saturating PGE2; inhibition, % at 25 µM; hit rate 0.52% among 260,000;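 active = percent inhibition above 40 after rounding to a whole number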;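 also: rat C6 glioma host cells with rolipram phosphodiesterase inhibitor present; the protocol text gives 20 µM as final concentration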
NPY-Y1 PAM-ag: potentiates or activates human NPY-Y1 receptor; P25929; NPY-Y1 expressing cells, potentiator/agonist activation; activation, % at 3.6 µM; hit rate 0.37% among 220,000; AID 1304; in the data active = activation above about 33%, passing the limit was not always enough;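 also: cells stimulated with NPY at EC10 then isoproterenol at EC100; 0% = low agonist plus stimulus and 100% = saturating agonist plus stimulus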
NPY Y2 blocker: NPY-Y2 (human) receptor antagonism; AID 793; hit rate 0.99% among 140,000; NPY-Y2 expressing cells, antagonist mode; P49146; inhibition, % at 2.7 µM; in the data active = inhibition above about 17%;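 also: 0% = vehicle with agonist challenge and 100% = reference antagonist with challenge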
Starred values were filed as active, the others as inactive.

Results for COc1ccc(C2Nc3ccccc3C(=O)N2Cc2ccco2)cc1COc1ccc(NC(C)=O)cc1 (centres undefined) ?
NPY2 pot ag: -12; NPY-Y1 antag: 3; EP2 mod: 34; PGE2 EP2 inh: 11; NPY-Y1 PAM-ag: -12; NPY Y2 blocker: 3

What do the screens show for `Cc1cc2c(cc3c(=O)n(CC(=O)NCCCN4CCC(C)CC4)nc(C)n32)s1`?
EP2 mod: -18

Results for Nc1nc(-c2ccccc2)c(-c2ccccc2)o1 ?
NPY2 pot ag: 12; EP2 mod: -29; PGE2 EP2 inh: 7; NPY-Y1 PAM-ag: -3

Results for O=C(O)CCC(=O)N1CCc2cc(S(=O)(=O)NC3CCCC3)ccc21 ?
NPY2 pot ag: 13; NPY-Y1 antag: -2; EP2 mod: 8; PGE2 EP2 inh: 8; NPY-Y1 PAM-ag: 1; NPY Y2 blocker: 0

How did CC1CCCN(c2nc3c(c(=O)[nH]2)CCN(Cc2cnc(N(C)C)nc2)C3)C1 (centres undefined) do in these assays?
EP2 mod: -7

How did C[C@H]1O[C@H](O[C@@H]2[C@@H](O[C@H]3CC[C@@]4(C)C(CC[C@]5(C)C4CC=C4[C@@H]6CC(C)(C)CC[C@]6(C(=O)O)CC[C@]45C)[C@]3(C)CO)OC[C@@H](O)[C@H]2O)[C@@H](O)[C@H](O)[C@@H]1O (some centres undefined) do in these assays?
EP2 mod: 13; PGE2 EP2 inh: 13

How did CCOc1ccc2nc(NS(=O)(=O)Cc3ccccc3)sc2c1 do in these assays?
NPY2 pot ag: -36; NPY-Y1 antag: 23*; EP2 mod: -8; PGE2 EP2 inh: 3; NPY-Y1 PAM-ag: -35; NPY Y2 blocker: 20*

What do the screens show for `CCCN1Cc2cccc(C(=O)Nc3ccc4c(c3)OCO4)c2C1=O`?
NPY2 pot ag: 5; NPY-Y1 antag: 1; EP2 mod: 20; NPY-Y1 PAM-ag: -8; NPY Y2 blocker: 2

Results for C=CCn1c(N2CCC(C(=O)Nc3ccc4c(c3)OCCO4)CC2)nc2ccccc21 ?
EP2 mod: -32; PGE2 EP2 inh: 7

How did O=C(NC(=S)NCCN1CCOCC1)c1ccccc1Cl do in these assays?
NPY2 pot ag: -8; NPY-Y1 antag: 5; EP2 mod: 64*; PGE2 EP2 inh: 7; NPY-Y1 PAM-ag: 4; NPY Y2 blocker: 2

How did N#Cc1c(Cl)nc(SCc2ccccc2)nc1-c1ccccc1 do in these assays?
NPY2 pot ag: -19; NPY-Y1 antag: 4; EP2 mod: 16; PGE2 EP2 inh: 61*; NPY-Y1 PAM-ag: -9; NPY Y2 blocker: 9

What do the screens show for `COc1ccc(-c2nc3ccccc3n2Cc2ccc(C)cc2)cc1`?
NPY2 pot ag: -16; NPY-Y1 antag: 15; EP2 mod: 62*; PGE2 EP2 inh: 9; NPY-Y1 PAM-ag: -16; NPY Y2 blocker: 12

How did Fc1ccccc1C1c2[nH]c3ccccc3c2CCN1Cc1ccoc1 (centres undefined) do in these assays?
NPY2 pot ag: 14; NPY-Y1 antag: 6; EP2 mod: 64*; PGE2 EP2 inh: 8; NPY-Y1 PAM-ag: 20

What do the screens show for `CCOC(=O)c1cccc(NC(=O)CSc2nnnn2-c2ccc(OC)cc2)c1`?
EP2 mod: -18; PGE2 EP2 inh: 11

Results for c1ccc([P+](CC[P+](c2ccccc2)(c2ccccc2)c2ccccc2)(c2ccccc2)c2ccccc2)cc1 ?
EP2 mod: 18; PGE2 EP2 inh: 45*

What do the screens show for `Cc1ccc(S(=O)(=O)C/N=C(/NC(=S)N(c2ccccc2)c2ccccc2)c2ccccc2)cc1`?
NPY2 pot ag: -4; NPY-Y1 antag: -2; EP2 mod: 61*; PGE2 EP2 inh: 1; NPY-Y1 PAM-ag: -10; NPY Y2 blocker: 4

What do the screens show for `O=C1CCC(/C=C/c2ccccc2)=NN1Cc1ccccc1`?
NPY2 pot ag: -19; NPY-Y1 antag: 10; EP2 mod: -58; PGE2 EP2 inh: 3; NPY-Y1 PAM-ag: -20

How did O=C1c2ccc(O)c(O)c2C(=O)c2c(O)ccc(O)c21 do in these assays?
EP2 mod: 19; PGE2 EP2 inh: 13

What do the screens show for `COc1ccccc1N(C(=O)CCl)c1cn(C(C)=O)c2ccccc12`?
NPY2 pot ag: 15; EP2 mod: 22; PGE2 EP2 inh: 8; NPY-Y1 PAM-ag: 14

How did O=C(CSc1nnc(-c2ccccn2)n1Cc1ccco1)c1ccc(Cl)cc1 do in these assays?
NPY2 pot ag: -6; NPY-Y1 antag: 0; EP2 mod: 5; PGE2 EP2 inh: 5; NPY-Y1 PAM-ag: -14; NPY Y2 blocker: 7

Results for N=c1c(C(=O)NCCc2ccccc2)cc2c(=O)n3ccccc3nc2n1Cc1cccnc1 ?
EP2 mod: -49; PGE2 EP2 inh: 6

How did CCOc1ccc(N(C(=O)c2csnn2)C(C(=O)NC(C)(C)C)c2ccccc2)cc1 (centres undefined) do in these assays?
EP2 mod: -24; PGE2 EP2 inh: 18

How did COc1ccc(Br)cc1-c1nc(CCl)cs1 do in these assays?
NPY2 pot ag: 12; NPY-Y1 antag: 3; EP2 mod: 63*; PGE2 EP2 inh: 30; NPY-Y1 PAM-ag: 11

What do the screens show for `N#CCn1cc(/C=C2\C(=O)NC(=O)N(c3ccc(Cl)cc3)C2=O)c2ccccc21`?
EP2 mod: -107; PGE2 EP2 inh: 84*

What do the screens show for `Cc1ccc(N/C(N)=N/c2nc(CSc3nnc(C)s3)cc(=O)[nH]2)c(C)c1`?
NPY2 pot ag: -6; NPY-Y1 antag: 20*; EP2 mod: -19; PGE2 EP2 inh: 5; NPY-Y1 PAM-ag: 11

How did O=C1C=C(c2ccccc2)CC(c2ccc(F)cc2)C1 (centres undefined) do in these assays?
PGE2 EP2 inh: 18

Results for O=C(c1cccs1)N1C2CCC1CC(c1ccc(F)cc1)C2 (centres undefined) ?
EP2 mod: -48; PGE2 EP2 inh: 6

What do the screens show for `Cc1nn2c(C(F)(F)F)c3c(nc2c1-c1ccccc1)CCC3`?
NPY2 pot ag: 2; NPY-Y1 antag: 3; EP2 mod: 62*; PGE2 EP2 inh: 7; NPY-Y1 PAM-ag: 7

How did Nc1ccn([C@H]2O[C@H](CO)[C@@H]3[O][Sn]([c]4ccccc4)([c]4ccccc4)[O][C@@H]32)c(=O)n1 do in these assays?
EP2 mod: 22; PGE2 EP2 inh: 42*

How did CS(=O)c1nc(-c2ccc(Br)cc2)cc(-c2ccccc2)c1C#N (centres undefined) do in these assays?
NPY2 pot ag: 66*; NPY-Y1 antag: -9; EP2 mod: 11; PGE2 EP2 inh: 15; NPY-Y1 PAM-ag: 101*; NPY Y2 blocker: 2
